Test results from ChEMBL document CHEMBL1158351, “Studies on chemical structure modification and biology of a natural product, gambogic acid (I): Synthesis and biological evaluation of oxidized analogues of gambogic acid” (Eur J Med Chem, 2009).
Calls of active or inactive are those of the source. The rule behind the calls is not given here.

Legend:
[1] = test system: SK-OV-3; assay: Cytotoxicity against human SKOV3 cells after 48 hrs by MTT assay; format: functional, cell-based; conditions: SK-OV-3, 48 h
How it was run: (§1)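 Cells in RPMI-1640 with 10% heat-inactivated calf serum, penicillin/streptomycin, 5% CO2, 37 °C. Seeded at 5×10³ per well and exposed to six concentrations of 0.01–1000 for 48 h. Then 0.5% MTT for 4 h at 37 °C, formazan dissolved in DMSO, absorbance read at 570 nm. Inhibition calculated as (1 − treated/control absorbance)×100. IC50 is the concentration giving 50% inhibition; mean ± SD of three observations.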

[2] = test system: Bel-7402; assay: Cytotoxicity against human Bel7402 cells after 48 hrs by MTT assay; format: functional, cell-based; conditions: Bel-7402, 48 h; how it was run: as §1
[3] = test system: BGC-823; assay: Cytotoxicity against human BGC823 cells after 48 hrs by MTT assay; format: functional, cell-based; conditions: BGC-823, 48 h; how it was run: as §1
[4] = test system: A549; assay: Cytotoxicity against human A549 cells after 48 hrs by MTT assay; format: functional, cell-based; conditions: A549, 48 h; how it was run: as §1
[5] = test system: HT-29; assay: Cytotoxicity against human HT-29 cells after 48 hrs by MTT assay; format: functional, cell-based; conditions: HT-29, 48 h; how it was run: as §1
[6] = test system: HepG2; assay: Induction of apoptosis in human HepG2 cells assessed viable cells at 6 uM after 20 hrs using FITC-conjugated annexin V and propidium iodide staining by FACS analysis; format: functional
How it was run: (§2)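 HepG2 cells in flasks treated for 20 h, then 1×10⁶ cells harvested, washed and resuspended in PBS. Stained with FITC-Annexin V and PI kit per kit instructions and analysed by flow cytometry. Quadrants: Annexin−/PI− viable, Annexin+/PI− early apoptotic, upper right necrotic/late apoptotic.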

[7] = test system: HepG2; assay: Induction of apoptosis in human HepG2 cells assessed late apoptotic cells at 1 uM after 20 hrs using FITC-conjugated annexin V and propidium iodide staining by FACS analysis; format: functional; how it was run: as §2
[8] = test system: HepG2; assay: Induction of apoptosis in human HepG2 cells assessed early apoptotic cells at 1 uM after 20 hrs using FITC-conjugated annexin V and propidium iodide staining by FACS analysis; format: functional; how it was run: as §2
[9] = test system: HepG2; assay: Induction of apoptosis in human HepG2 cells assessed early apoptotic cells at 2 uM after 20 hrs using FITC-conjugated annexin V and propidium iodide staining by FACS analysis; format: functional; how it was run: as §2
[10] = test system: HepG2; assay: Induction of early apoptosis in human HepG2 cells assessed as presence of congregated chromatin and nucleolus pyknosis at 1 uM after 18 hrs using AOEB staining by fluorescence microscopy; format: functional, cell-based
How it was run: (§3)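 HepG2 cells treated for 18 h, fixed in 4% paraformaldehyde for 20 min, and permeabilized in 0.1% Triton for 20 min. Stained with acridine orange/ethidium bromide in PBS for 5 min. Viewed by fluorescence microscopy at 490 nm excitation. Green AO with condensed chromatin scored as early apoptotic; uniform red EB scored as dead.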

[11] = test system: HepG2; assay: Induction of apoptosis in human HepG2 cells assessed as morphological changes at 3 uM after 20 hrs using DAPI staining by fluorescence microscopy; format: functional, cell-based
How it was run: (§4)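 Mid-log HepG2 cultures in RPMI-1640 treated for 20 h, then morphology checked by inverted light microscopy. Floating and attached cells collected with EDTA/trypsin, fixed in ice-cold 4% paraformaldehyde for 20 min, and permeabilized with 0.3% Triton X-100. Stained with DAPI and viewed by fluorescence microscopy at 340 nm excitation.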

[12] = test system: HepG2; assay: Induction of apoptosis in human HepG2 cells assessed as decrease in Bcl-2 protein expression at 2 uM after 20 hrs by SDS-PAGE; format: functional, cell-based
How it was run: (§5)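 HepG2 cells treated for 20 h, then lysed in Tris-Cl pH 6.8 buffer with 4% SDS, 20% glycerol, 200 mM β-mercaptoethanol, PMSF and aprotinin. Protein measured by Bradford at 595 nm and resolved on 10% SDS-PAGE, then transferred to PVDF membrane. Probed overnight at 4 °C with anti-Bcl-2, anti-Bax and anti-actin primaries, then 1 h with IRDye800 secondaries. Bcl-2/Bax ratio derived from band quantitation.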

[13] = test system: HepG2; assay: Induction of apoptosis in human HepG2 cells assessed viable cells at 2 uM after 20 hrs using FITC-conjugated annexin V and propidium iodide staining by FACS analysis; format: functional; how it was run: as §2
[14] = test system: HepG2; assay: Induction of apoptosis in human HepG2 cells assessed nonviable necrotic cells at 2 uM after 20 hrs using FITC-conjugated annexin V and propidium iodide staining by FACS analysis; format: functional; how it was run: as §2
[15] = test system: HepG2; assay: Induction of apoptosis in human HepG2 cells assessed as morphological changes at 2 uM after 20 hrs using DAPI staining by fluorescence microscopy; format: functional, cell-based; how it was run: as §4
[16] = test system: HepG2; assay: Induction of apoptosis in human HepG2 cells assessed early apoptotic cells at 6 uM after 20 hrs using FITC-conjugated annexin V and propidium iodide staining by FACS analysis; format: functional; how it was run: as §2
[17] = test system: HepG2; assay: Induction of early apoptosis in human HepG2 cells assessed as presence of congregated chromatin and nucleolus pyknosis at 3 uM after 18 hrs using AOEB staining by fluorescence microscopy; format: functional, cell-based; how it was run: as §3
[18] = test system: HepG2; assay: Induction of apoptosis in human HepG2 cells assessed nonviable necrotic cells at 6 uM after 20 hrs using FITC-conjugated annexin V and propidium iodide staining by FACS analysis; format: functional; how it was run: as §2
[19] = test system: HepG2; assay: Induction of apoptosis in human HepG2 cells assessed as decrease in Bcl-2 protein expression at 1 uM after 20 hrs by SDS-PAGE; format: functional, cell-based; how it was run: as §5
[20] = test system: HepG2; assay: Induction of apoptosis in human HepG2 cells assessed as ratio of Bcl-2 to Bax protein expression at 6 uM after 20 hrs by SDS-PAGE; format: functional; how it was run: as §5
[21] = test system: HepG2; assay: Induction of early apoptosis in human HepG2 cells assessed as presence of congregated chromatin and nucleolus pyknosis at 2 uM after 18 hrs using AOEB staining by fluorescence microscopy; format: functional, cell-based; how it was run: as §3
[22] = test system: HepG2; assay: Induction of apoptosis in human HepG2 cells assessed as decrease in Bcl-2 protein expression at 6 uM after 20 hrs by SDS-PAGE; format: functional, cell-based; how it was run: as §5
[23] = test system: HepG2; assay: Induction of apoptosis in human HepG2 cells assessed nonviable necrotic cells at 1 uM after 20 hrs using FITC-conjugated annexin V and propidium iodide staining by FACS analysis; format: functional; how it was run: as §2
[24] = test system: HepG2; assay: Induction of apoptosis in human HepG2 cells assessed as inhibition of cell viability after 24 hrs by MTT assay; format: functional, cell-based
How it was run: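 Medium then removed and MTT added; after 4 h the supernatant was discarded and DMSO added. Absorbance read at 570 nm. Mean ± SD, n = 3; IC50 calculated from the concentration–response.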

[25] = test system: HepG2; assay: Induction of apoptosis in human HepG2 cells assessed viable cells at 1 uM after 20 hrs using FITC-conjugated annexin V and propidium iodide staining by FACS analysis; format: functional; how it was run: as §2
[26] = test system: HepG2; assay: Induction of apoptosis in human HepG2 cells assessed as ratio of Bcl-2 to Bax protein expression at 1 uM after 20 hrs by SDS-PAGE; format: functional; how it was run: as §5
[27] = test system: HepG2; assay: Induction of apoptosis in human HepG2 cells assessed as ratio of Bcl-2 to Bax protein expression at 2 uM after 20 hrs by SDS-PAGE; format: functional; how it was run: as §5
[28] = test system: HepG2; assay: Induction of apoptosis in human HepG2 cells assessed late apoptotic cells at 2 uM after 20 hrs using FITC-conjugated annexin V and propidium iodide staining by FACS analysis; format: functional; how it was run: as §2
[29] = test system: HepG2; assay: Induction of apoptosis in human HepG2 cells assessed as morphological changes at 1 uM after 20 hrs using DAPI staining by fluorescence microscopy; format: functional, cell-based; how it was run: as §4
[30] = test system: HepG2; assay: Induction of apoptosis in human HepG2 cells assessed late apoptotic cells at 6 uM after 20 hrs using FITC-conjugated annexin V and propidium iodide staining by FACS analysis; format: functional; how it was run: as §2

In the case of `CC(C)=CCC[C@]1(C)C=Cc2c(O)c3c(c(CC=C(C)C)c2O1)O[C@]12[C@H]4C[C@H](C(=O)[C@]1(C/C=C(/C)C(=O)O)OC4(C)C)C(O)C2(O)C3=O` (stereo partly specified), the IC50 [1] is reported as 6 µM, the IC50 [2] is reported as 33.1 µM and the IC50 [3] is reported as 29.9 µM. For the same compound, the IC50 [4] was 74.2 µM and the IC50 [5] was 34.7 µM.

In the case of `COC(=O)/C(C)=C\C[C@@]12OC(C)(C)[C@@H]3C[C@@H](C=C4C(=O)c5c(OC)c6c(c(CC=C(C)C)c5O[C@]431)O[C@](C)(CC[C@H](O)C(C)(C)O)C=C6)C2=O`, the IC50 [1] is reported as 3.23 µM, the IC50 [2] is reported as 3.65 µM and the IC50 [3] is reported as 3.46 µM. It also gave an IC50 [4] of 5.86 µM and an IC50 [5] of 3.75 µM.

For `COC(=O)/C(C)=C\C[C@@]12OC(C)(C)[C@@H]3C[C@@H](C=C4C(=O)c5c(OC)c6c(c(CC7OC7(C)C)c5O[C@]431)O[C@](C)(CCC1OC1(C)C)C=C6)C2=O` (stereo partly specified), the IC50 [1] was 1.8 µM, the IC50 [2] was 1.66 µM and the IC50 [3] was 3.21 µM. It also gave an IC50 [4] of 3.61 µM and an IC50 [5] of 1.86 µM.

With `COC(=O)/C(C)=C\C[C@@]12OC(C)(C)[C@@H]3C[C@@H](C=C4C(=O)c5c(OC)c6c(c(CC=C(C)C)c5O[C@]431)O[C@](C)(CC/C=C(\C)CO)C=C6)C2=O` the Activity [6] was 72.7%, the Activity [7] was 3.5% and the Activity [8] was 4%. For the same compound, the Activity [9] was 5%, the Activity [10] was “Active” and the Activity [11] was “Active”. For the same compound, the Activity [12] was “Active”, the Activity [13] was 92.3% and the Activity [14] was 0.2%. The IC50 [1] was 1.28 µM, the Activity [15] was “Active” and the Activity [16] was 12.9%. For the same compound, the Activity [17] was “Active”, the IC50 [2] was 0.96 µM and the Activity [18] was 0.9%. For the same compound, the Activity [19] was “Active”, the Ratio [20] was 0.251 and the Activity [21] was “Active”. For the same compound, the Activity [22] was “Active”, the IC50 [3] was 0.84 µM and the Activity [23] was 0.2%. The IC50 [4] was 4.38 µM, the Activity [24] was “Dose-dependent effect” and the IC50 ([24]; HepG2, 24 h) was 2.35 µM. It also gave an Activity [25] of 92.3%, a Ratio [26] of 0.476 and a Ratio [27] of 0.478. The Activity [28] was 2.5%, the Activity [29] was “Active” and the IC50 [5] was 0.89 µM. For the same compound, the Activity [30] was 13.5%.

`CC(C)=CCC[C@]1(C)C=Cc2c(O)c3c(c(CC=C(C)C)c2O1)O[C@]12C(=C[C@@H]4C[C@H]1C(C)(C)O[C@@]2(C/C=C(/C)C(=O)O)C4=O)C3=O` [GAMBOGIC ACID] gave an IC50 [1] of 3.06 µM, an IC50 [2] of 3.31 µM and an IC50 [3] of 4.51 µM. For the same compound, the IC50 [4] was 5.81 µM and the IC50 [5] was 5.61 µM.

`COC(=O)/C(C)=C\C[C@@]12OC(C)(C)[C@@H]3C[C@@H](C=C4C(=O)c5c(OC)c6c(c(CC=C(C)C)c5O[C@]431)O[C@](C)(CCC1OC1(C)C)C=C6)C2=O` (stereo partly specified) showed an IC50 [1] of 0.64 µM, an IC50 [2] of 1.4 µM and an IC50 [3] of 0.75 µM. For the same compound, the IC50 [4] was 1.48 µM and the IC50 [5] was 2.19 µM.
